Sampled rows, rich in hits. Any-hit rate of the full collection: about 2.9%.
SENP8 block-1: inhibitors of human SENP8 protease; AID 602440; Q96LD8; inhibition, % at 20 µM; recombinant SENP8, Nedd8 substrate fluorescence; 360,000 compounds, 0.64% hits; in the data active means inhibition mostly above about 40%, no sharp cut-off; inactive means mostly below about 27%
Target sequence (Q96LD8 whole entry, looked up): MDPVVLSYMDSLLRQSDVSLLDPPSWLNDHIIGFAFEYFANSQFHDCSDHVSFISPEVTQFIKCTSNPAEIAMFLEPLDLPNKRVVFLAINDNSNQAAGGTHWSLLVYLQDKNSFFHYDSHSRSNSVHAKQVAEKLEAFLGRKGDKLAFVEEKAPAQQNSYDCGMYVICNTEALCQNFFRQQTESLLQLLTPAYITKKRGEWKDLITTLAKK
SENP1 inh: SENP1 (human) catalytic domain inhibition; Q9P0U3; recombinant SENP1 catalytic domain, CyPet-SUMO1-YPet FRET cleavage; inhibition, % at 10 µM; 360,000 compounds, 0.21% hits; AID 624204;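 active means inhibition at least 30% at 10 µM, raw YFP signal under a set limit, fluorescence ratio 0.5 to 1.5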;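 further: 0% = enzyme with DMSO and 100% = no enzyme wells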
Target sequence (Q9P0U3 419-644 limits assumed): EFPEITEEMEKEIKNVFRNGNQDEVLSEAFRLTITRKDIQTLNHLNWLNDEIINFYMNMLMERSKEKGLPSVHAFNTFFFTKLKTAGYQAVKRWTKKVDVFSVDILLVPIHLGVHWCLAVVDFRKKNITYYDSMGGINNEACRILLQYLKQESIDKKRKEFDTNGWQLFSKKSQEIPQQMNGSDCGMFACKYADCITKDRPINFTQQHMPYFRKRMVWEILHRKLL
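Assay system: hSENP1 catalytic domain, recombinant. Amount: SENP1 enzyme, 20 pM final. Schedule: 50 min reaction, RT, dark. Technique: FRET, CFP and YFP emission. Control set: no-enzyme wells low, DMSO-plus-enzyme wells high control.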
SENP8 block-2: SENP8 protease inhibition. inhibition, % at 10 µM. AID 2540. purified SENP8, Z-RLRGG-aminoluciferin cleavage, luminescence. Q96LD8. 330,000 compounds, 1.2% hits; in the data active means inhibition above about 50%
Apaf-1 inh: blocks human Apaf-1 apoptosome activity; 330,000 compounds, 0.71% hits; AID 489030; reconstituted apoptosome caspase-3 activity, DEVD-Rh110 fluorescence; O14727; inhibition, % at 20 µM; active means inhibition of at least 40% at 20 µM;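 further: plate controls were DMSO wells for no effect and DEVD-CHO caspase inhibitor wells for full effect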
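Material: reconstituted apoptosome with Apaf-1, cytochrome c, caspase-9, procaspase-3, dATP. Technique: Rh110 fluorescence intensity. Buffer or medium: pH 7.5 Hepes buffer with CHAPS, BSA, DTT. Times: 30 min plus 50 min, RT.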
SENP6 block: SENP6 protease inhibition | Q9GZR1 | Recombinant SENP6 catalytic domain, aminoluciferin luminescence | inhibition, % at 10 µM | 330,000 compounds, 1.8% hits;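 active means inhibition above about 50% at the single tested dose, limit read from the data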;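 further: plate controls were DMSO wells with enzyme for no effect and DMSO wells lacking enzyme for full effect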
SENP7 block: blocks the human protease SENP7; 330,000 compounds, 1.5% hits; inhibition, % at 5 µM; recombinant SENP7, Z-RLRGG-aminoluciferin luminescence, 40 min;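 active means inhibition above about 50% at the single test dose, limit read from the data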;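 further: plate controls were DMSO with enzyme for no effect and no enzyme buffer wells for full effect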
SENP8 conf: confirmation of human SENP8 protease inhibitors; shares compounds with SENP7 block; Recombinant SENP8, Z-RLRGG-aminoluciferin luminescence, 60 min; inhibition, % at 12.5 µM; 6,200 compounds, 40% hits;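 active means mean inhibition across replicates above about 50%, limit read from the data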
SENP6 conf: confirmation of human SENP6 protease inhibitors | shares compounds with SENP7 block | recombinant SENP6, Z-RLRGG-aminoluciferin luminescence | inhibition, % at 12.5 µM | 6,200 compounds, 58% hits | AID 488915
SENP7 confirm: human SENP7 inhibition, confirmed. shares compounds with SENP7 block. recombinant SENP7, Z-RLRGG-aminoluciferin luminescence, 40 min. inhibition, % at 12.5 µM. 6,200 compounds, 69% hits. AID 488917
Casp3 select: inhibits human caspase-3 in SENP selectivity test; purified caspase-3, Z-DEVD-aminoluciferin luminescence, 60 min; AID 488918; inhibition, % at 12.5 µM; shares compounds with SENP7 block; 6,200 compounds, 60% hits;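 active means mean inhibition above about 50%, limit read from the data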;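 further: plate controls were enzyme with DMSO for no effect and wells without caspase-3 for full effect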
Target sequence (P42574 28-227 limits assumed): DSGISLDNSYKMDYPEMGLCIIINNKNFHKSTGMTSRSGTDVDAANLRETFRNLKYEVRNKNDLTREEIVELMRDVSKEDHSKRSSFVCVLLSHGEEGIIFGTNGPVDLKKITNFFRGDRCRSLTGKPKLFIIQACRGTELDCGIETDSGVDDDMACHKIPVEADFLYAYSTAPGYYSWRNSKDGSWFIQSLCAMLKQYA
Luc interf: counter-screen for SENP inhibitors: luminescence interference | AID 488919 | Pre-incubated SENP8/Z-RLRGG-aminoluciferin, luciferase luminescence interference | inhibition, % at 12.5 µM | shares compounds with SENP7 block | 6,200 compounds, 39% hits;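 active means mean inhibition above about 50% when retested at one dose, limit read from the data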;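 further: plate controls were DMSO wells with completed reaction for no effect and substrate without enzyme for full effect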
* = called active by the depositor; / = no result given.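 How the source made its calls, unless noted: active means mean inhibition above about 50% in the one-dose retest (limit read from the data); inactive means the rest.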

SMILES | SENP8 block-1 | SENP1 inh | SENP8 block-2 | Apaf-1 inh | SENP6 block | SENP7 block | SENP8 conf | SENP6 conf | SENP7 confirm | Casp3 select | Luc interf
Nc1ccc(C#Cc2ccccc2)cc1 | -7 | 2 | 3 | 9 | 33 | 13 | / | / | / | / | /
O=C(COc1ccc(Cl)cc1Cl)Nc1ccccn1 | 10 | -1 | 98* | 4 | -10 | 100* | 96* | 98* | 101* | 96* | 80*
c1ccc2nc(-c3ccncc3)ccc2c1 | 16 | -2 | 8 | 2 | 53* | 36 | 30 | 30 | 60* | 67* | 39
C=CCCC(=O)N1C[C@H]2CON(C)[C@H]2C[C@H]1c1ccc(N2CCCCC2)cc1 | 6 | 3 | / | / | / | / | / | / | / | / | /
O=C(Nc1ccccc1)Nc1ncc([N+](=O)[O-])s1 | 36 | -13 | 97* | 7 | 99* | 100* | 98* | 100* | 102* | 98* | 98*
OC(c1ccc(F)c(F)c1)c1nc(-c2ccc3c(c2)OCO3)cs1 (stereo unspecified) | 4 | 2 | / | / | / | / | / | / | / | / | /
COc1cc(C)nc(NS(=O)(=O)c2ccccc2Cl)n1 | 5 | -1 | -7 | -3 | 4 | 52* | -25 | -17 | -6 | -5 | -6
O=C(Nc1ccc(SC(F)F)cc1)c1ccccc1F | 16 | 0 | 20 | 2 | 50* | 17 | 37 | 35 | 73* | 41 | 63*
COc1cc(NS(=O)(=O)c2ccc(NC(=O)/C(=C\c3ccccc3OC)NC(=O)c3ccccc3)cc2)nc(OC)n1 | -3 | -1 | 1 | 3 | 2 | -4 | / | / | / | / | /
Fc1cccc(F)c1CSc1nc2ccccc2[nH]1 | 9 | 2 | 52* | 2 | 77* | 74* | 62* | 62* | 89* | 71* | 74*
CN(C)c1ccc(CN2CCC(C(=O)NC(c3ccc(Cl)cc3)c3cnccn3)CC2)cc1 (stereo unspecified) | 15 | -2 | / | / | / | / | / | / | / | / | /
COc1ccc(-c2c(C(F)(F)F)[nH]n3c(=O)cc(-c4ccccc4)nc23)cc1 | -419 | -52 | -6 | 7 | -6 | 8 | / | / | / | / | /
O=C(N(c1ccccc1)c1ccccc1)N(c1ccccc1)c1ccccc1 | -13 | 0 | -7 | -10 | -29 | 0 | / | / | / | / | /
CC(C)C[C@H]1CN([C@@H](Cc2ccc(O)cc2)CN2CCC[C@H]2CN2C(=O)C(=O)NC[C@@H]2Cc2ccc(O)cc2)C(=O)C(=O)N1CCc1ccccc1 | 0 | -1 | / | / | / | / | / | / | / | / | /
N#Cc1c(/N=C/c2cccs2)sc2c1CCCCC2 | 28 | -1 | 92* | 24 | 76* | 97* | 91* | 94* | 96* | 87* | 48
Cn1c(/N=C/c2c[nH]c3ccccc23)nc2ccccc21 | 17 | -6 | 94* | 7 | 95* | 93* | 96* | 97* | 103* | 94* | 20
O=C(/C=C/c1cccs1)c1ccc(N2CCOCC2)cc1 | -1 | 14 | 72* | 5 | 84* | 87* | 38 | 82* | 93* | 38 | 24
COc1ccc(-c2cn3cc(Cl)ccc3n2)cc1OC | -271 | 3 | 1 | 12 | 2 | 6 | / | / | / | / | /
COc1ccccc1/C=C/C(=O)NCC(=O)N/N=C/c1cc(Br)ccc1OC | -73 | -10 | -4 | 17 | -9 | 3 | / | / | / | / | /
Cc1cccc(C)c1OCc1cc(C(=O)N2CCN(c3ccc(F)cc3)CC2)no1 | 4 | 1 | 33 | 14 | 55* | 31 | 49 | 47 | 81* | 64* | 59*
COCCOC(=O)CSc1ncccc1-c1nc2cc(C)c(C)cc2[nH]1 | -439 | -12 | 93* | -8 | 21 | 95* | 93* | 96* | 102* | 96* | 96*
CCOC(=O)c1sc(=NC(=O)c2ccc(Cl)s2)n(C)c1C | -402 | -47 | 8 | 4 | -24 | 53* | 13 | 12 | 28 | 23 | 12
O=C(/C=C/Nc1ccc([N+](=O)[O-])cc1Br)c1cccc2ccccc12 | -6 | -31 | 9 | -2 | 87* | 86* | 15 | 16 | 27 | 14 | 1
O=C(ONc1ccc(N=NC(=O)c2ccccc2O)cc1)c1ccccc1 | 32 | 2 | 85* | 3 | 91* | 56* | 26 | 27 | 24 | 85* | 7
C#CCOC(=O)c1cc(Cl)c(=O)n(Cc2ccc(Cl)cc2Cl)c1 | 18 | 3 | -2 | 20 | -17 | 8 | / | / | / | / | /
SMILES | SENP8 block-1 | SENP1 inh | SENP8 block-2 | Apaf-1 inh | SENP6 block | SENP7 block | SENP8 conf | SENP6 conf | SENP7 confirm | Casp3 select | Luc interf
Nc1c(C(=O)Nc2ccccc2)nnn1-c1ccc2c(c1)OCCO2 | 20 | 2 | 76* | 10 | 85* | 82* | 85* | 84* | 97* | 82* | 70*
COc1ccc(Cl)cc1N(CC(=O)NCCSc1ccccn1)S(=O)(=O)c1ccccc1 | 16 | 2 | 3 | 15 | 24 | 3 | / | / | / | / | /
CC1O[C@@H](OCC2O[C@@H](Oc3cc(O)c4c(c3)OC(c3ccc(O)cc3)CC4=O)[C@H](O)[C@@H](O)[C@@H]2O)[C@H](O)[C@H](O)[C@H]1O (stereo partly specified) | 28 | 4 | -4 | 1 | 13 | -6 | / | / | / | / | /
Cc1cc(C(=O)CSc2nnc3ccccn23)c(C)n1-c1ccccc1 | 6 | -2 | 37 | 3 | 62* | 52* | 35 | 36 | 79* | 79* | 61*
COc1ccc(S(=O)(=O)NNC(=O)C2COc3ccccc3O2)cc1[N+](=O)[O-] (stereo unspecified) | 14 | -1 | -1 | -8 | -8 | 3 | / | / | / | / | /
O=C(Nc1cc(C(F)(F)F)ccc1Cl)C(Sc1nnc(-c2cccs2)o1)c1ccccc1 (stereo unspecified) | 18 | -3 | 76* | 8 | 81* | 24 | 44 | 40 | 38 | 13 | 27
CCCCCC(=O)Nc1ccc2oc(-c3cncc(Br)c3)nc2c1 | -284 | -1 | -2 | -10 | -14 | 101* | 3 | 1 | -1 | 10 | 0
O=C(Nc1ccc(S(=O)(=O)N2CCCC2)cc1)c1cccc(OC(F)F)c1 | -2 | 1 | 0 | 10 | -2 | -1 | / | / | / | / | /
O=C(Nc1ccc(F)cc1)C(=O)c1c(O)[nH]c2ccc([N+](=O)[O-])cc12 | 36 | 3 | 53* | -7 | 75* | 4 | 66* | 68* | 91* | 74* | 36
CC1(NC(=O)Nc2cccc(Br)c2)CCS(=O)(=O)C1 (stereo unspecified) | 9 | 0 | 0 | -4 | -13 | -8 | / | / | / | / | /
CCCC1CCC(c2ccc(OCC)cc2)=CC1=O (stereo unspecified) | 6 | 2 | 42 | 2 | 65* | 28 | 20 | 24 | 71* | 34 | 39
